{"source": "paper PMC9546099", "about": "(British Journal of Clinical Pharmacology, 2022)", "key": {"[1]": {"format": "in vivo, human", "conditions": "for Tlag / Tmax: median (minimum - maximum); for Tmax: t max", "method_in_brief": "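Plasma was precipitated with acetonitrile plus internal standards, vortexed and centrifuged. Supernatant was diluted with water for validated LC-MS/MS of parent and metabolites, with quantification limit 10 ng/mL and calibration curves and QC samples in every batch. Noncompartmental analysis per subject gave geometric mean (%CV) parameters, with tmax as median (min–max).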"}, "COMT": {"tested_on": "COMT", "conditions": "cited from earlier work; for IC50: read-out: IC50 against COMT"}, "[2]": {"assay": "Metabolite profiling in plasma AUC pool by LC-AMS", "format": "in vivo, human", "conditions": "average, AMS radiodetection", "method_in_brief": "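A per-subject plasma AUC pool (Hamilton method) covered at least the last quantifiable time point. Plasma (5 g) was precipitated twice with acetonitrile, evaporated and resuspended in DMSO:acetonitrile:water 20:20:60. LC fractions were measured by AMS, with carbon content in duplicate. Peaks were assigned against spiked synthetic standards (UV 250 nm). Extraction recovery compared pool versus supernatant and reconstituted-extract radioactivity.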"}, "[3]": {"conditions": "cited from earlier work"}, "[4]": {"assay": "Metabolite profiling in urine and faeces by LC-MS and off-line radiodetection", "format": "in vivo, human", "method_in_brief": "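Urine was pooled per subject to ≥80% of recovered radioactivity and concentrated. Faeces were pooled to >90% of excreted radioactivity, plus cross-subject 48-72 h and 96-120 h pools; these were acetonitrile-extracted, dried and reconstituted in acetonitrile:water 20:80. Analysis used accurate-mass LC-MS (± switching, 70 000 resolution, 100-800 amu; HCD MS/MS 17 500) with off-line radiodetection, reported as % administered radioactivity.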"}, "[5]": {"conditions": "cited from earlier work", "remark": "listed apart in the source"}, "[6]": {"conditions": "cited from earlier work", "remark": "listed apart in the source"}, "[7]": {"conditions": "rat; cited from earlier work"}, "[8]": {"conditions": "nonhuman primate [NHP]; cited from earlier work"}, "[9]": {"conditions": "male, human, plasma, oral, 100 mg"}}, "note": "Where “and” joins values, the source holds several entries; their conditions need not be identical. Identical values can stand only once. Counter-ions that a name gives are not always drawn. Like-named read-outs stand apart in the source and are kept apart here."}
{"smiles": "Cc1nc(Cl)c(-c2noc(-c3cc(O)c(O)c([N+](=O)[O-])c3)n2)c(C)c1Cl", "note": "[BIA 9‐1079, 5-(3-(2,5-dichloro-4,6-dimethylpyridin-3-yl)-1,2,4-oxadiazol-5-yl)-3-nitrobenzene-1,2-diol]", "values": [{"measurement": "plasma concentration", "setting": "[1]; below the limit of quantification in almost all time points", "result": "< 10", "unit": "ng/mL"}, {"measurement": "IC50", "setting": "COMT", "result": 128, "unit": "nM"}]}
{"smiles": "COc1cc(-c2nc(-c3c(C)c(Cl)c(C)[n+]([O-])c3Cl)no2)cc([N+](=O)[O-])c1O", "note": "[BIA 9‐1100, 2,5-dichloro-3-(5-(4-hydroxy-3-methoxy-5-nitrophenyl)-1,2,4-oxadiazol-3-yl)-4,6-dimethylpyridine 1-oxide]", "values": [{"measurement": "% of total circulating radioactivity", "setting": "[2]", "result": 2.96, "unit": "%"}]}
{"smiles": "COc1cc(-c2nc(-c3c(C)c(Cl)c(C)[n+]([O-])c3Cl)no2)cc([N+](=O)[O-])c1O", "note": "[BIA 9‐1101, 2,5-dichloro-3-(5-(4-hydroxy-3-methoxy-5-nitrophenyl)-1,2,4-oxadiazol-3-yl)-4,6 dimethylpyridine 1-oxide]", "values": [{"measurement": "% of total circulating radioactivity", "setting": "[2]", "result": 0.39, "unit": "%"}]}
{"smiles": "Cc1c(Cl)c(C)[n+]([O-])c(Cl)c1-c1noc(-c2cc(OS(=O)(=O)O)c(O)c([N+](=O)[O-])c2)n1", "note": "[BIA 9‐1103, 5-(3-(2,5-dichloro-4,6-dimethyl-1-oxidopyridin-3-yl)-1,2,4-oxadiazol-5-yl)-2-hydroxy-3-nitrophenyl sulfate]", "values": [{"measurement": "AUCt", "setting": "[1]; plasma, geometric mean (% CV)", "result": "8120 (75.7) ng.h/ml"}, {"measurement": "C max", "setting": "[1]; plasma, geometric mean (% CV)", "result": "115(48.7) ng/ml"}, {"measurement": "Tlag", "setting": "[1]; plasma", "result": "1.05 (1.00‐2.00) h"}, {"measurement": "% of total circulating radioactivity", "setting": "[2]", "result": 58.6, "unit": "%"}, {"measurement": "pharmacological activity on COMT", "setting": "COMT", "result": "pharmacologically inactive on COMT"}, {"measurement": "pharmacological activity on COMT", "setting": "COMT; listed as 3‐O‐sulfate‐opicapone", "result": "pharmacologically inactive"}, {"measurement": "binding to plasma proteins", "setting": "[3]", "result": "more than 98%"}]}
{"smiles": "COc1c(O)cc(-c2nc(-c3c(C)c(Cl)c(C)[n+]([O-])c3Cl)no2)cc1[N+](=O)[O-]", "note": "[BIA 9‐1104, 2,5-dichloro-3-(5-(3-hydroxy-4-methoxy-5-nitrophenyl)-1,2,4-oxadiazol-3-yl)-4,6-dimethylpyridine 1-oxide]", "values": [{"measurement": "% of total circulating radioactivity", "setting": "[2]", "result": 6.59, "unit": "%"}, {"measurement": "IC50", "setting": "COMT", "result": 429, "unit": "nM"}]}
{"smiles": "Cc1c(Cl)c(C)[n+]([O-])c(Cl)c1-c1noc(-c2cc(O[C@@H]3O[C@H](C(=O)O)[C@@H](O)[C@H](O)[C@H]3O)c(O)c([N+](=O)[O-])c2)n1", "note": "[BIA 9‐1106, 3-(5-(3-((2S,3R,4S,5S,6S)-6-carboxy-3,4,5-trihydroxytetrahydro-2H-pyran-2-yloxy)-4-hydroxy-5-nitrophenyl)-1,2,4-oxadiazol-3-yl)-2,5-dichloro-4,6-dimethylpyridine 1-oxide]", "values": [{"measurement": "AUC(0-t)", "setting": "[1]; [9]", "result": 75, "unit": "ng·h/mL"}, {"measurement": "Cmax", "setting": "[1]; [9]", "result": 33.6, "unit": "ng/mL"}, {"measurement": "Tmax", "setting": "[1]; [9]", "result": 2, "unit": "h"}, {"measurement": "Tlag", "setting": "[1]; plasma", "result": "0.75 (0.500‐2.00) h"}, {"measurement": "% of the administered radioactivity in urine", "setting": "[4]; average, pooled urine", "result": "1.72% and < 2%"}]}
{"smiles": "COc1c(OS(=O)(=O)O)cc(-c2nc(-c3c(C)c(Cl)c(C)[n+]([O-])c3Cl)no2)cc1[N+](=O)[O-].c1ccncc1", "note": "[BIA 9‐4584, pyridin-1-ium 5-(3-(2,5-dichloro-4,6-dimethyl-1-oxidopyridin-3-yl)-1,2,4-oxadiazol-5-yl)-2-methoxy-3-nitrophenyl sulfate]", "values": [{"measurement": "% of total circulating radioactivity", "setting": "[2]", "result": 2.30, "unit": "%"}]}
{"smiles": "COc1c(O)cc(-c2nc(-c3c(C)c(Cl)c(C)[n+]([O-])c3SC[C@H](N)C(=O)O)no2)cc1[N+](=O)[O-].Cl", "note": "[BIA 9‐5049, (R)-2-((2-amino-2-carboxyethyl)thio)-5-chloro-3-(5-(3-hydroxy-4-methoxy-5-nitrophenyl)-1,2,4-oxadiazol-3-yl)-4,6-dimethylpyridine 1-oxide hydrochloride]", "values": [{"measurement": "% of total circulating radioactivity", "setting": "[2]", "result": 3.72, "unit": "%"}]}
{"smiles": "Cc1c(Cl)c(C)[n+]([O-])c(Cl)c1-c1noc(-c2cc(O)c(O)c([N+](=O)[O-])c2)n1", "note": "[opicapone, 2,5‐dichloro‐3‐(5‐[3,4‐dihydroxy‐5‐nitrophenyl]‐1,2,4‐oxadiazol‐3‐yl)‐4,6‐dimethylpyridine 1‐oxide, reference compound]", "values": [{"measurement": "AUC(0-inf)", "setting": "[1]; [9]", "result": 1890, "unit": "ng·h/mL"}, {"measurement": "AUC(0-t)", "setting": "[1]; [9]", "result": 1830, "unit": "ng·h/mL"}, {"measurement": "Cmax", "setting": "[1]; [9]", "result": 600, "unit": "ng/mL"}, {"measurement": "half-life", "setting": "[1]; [9]", "result": 1, "unit": "h"}, {"measurement": "Tmax", "setting": "[1]; [9]", "result": 2, "unit": "h"}, {"measurement": "Tlag", "setting": "[1]; plasma", "result": "0.250 (0.250‐0.500) h"}, {"measurement": "% of total circulating radioactivity", "setting": "[2]", "result": 12.1, "unit": "%"}, {"measurement": "% of the administered radioactivity excreted in faeces", "setting": "[4]; average, pooled faeces", "result": 22.32, "unit": "%"}, {"measurement": "unchanged parent observed in urine", "setting": "[4]; in vivo", "result": "Only trace amounts"}, {"measurement": "cytotoxicity", "setting": "[5]", "result": "not to induce cytotoxicity"}, {"measurement": "dose proportionality of the pharmacokinetic profile", "setting": "[6]", "result": "dose‐proportional up to 1200 mg"}, {"measurement": "fraction of the dose recovered in faeces", "setting": "[7]", "result": "more than 70%"}, {"measurement": "fraction of the dose recovered in faeces", "setting": "[8]", "result": "more than 70%"}]}
